From ChEMBL document CHEMBL1772978, “Exploration of the activity of 7-pyrrolidino-8-methoxyisothiazoloquinolones against methicillin-resistant Staphylococcus aureus (MRSA)” (J Med Chem, 2011)
In brackets after ≈: the same amount, converted by molar mass.

Experiments:
Staphylococcus aureus [1] = experiment: Antibacterial activity against methicillin-sensitive Staphylococcus aureus ATCC 29213 after 24 hrs by microdilution method; type: functional; details: ATCC 29213, 24 h
Method in brief: (§1)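 MIC taken as the lowest concentration with no visible bacterial growth after 18-24 h at 37 °C, given in μg/mL; modal value of multiple experiments.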

[2] = Cytotoxicity against human Hep2 cells after 72 hrs by alamar blue assay; type: cell-based; details: HEp-2 cells
Staphylococcus aureus [3] = experiment: Antibacterial activity against methicillin- and quinolone-resistant Staphylococcus aureus ATCC700699 after 24 hrs by microdilution method; type: functional; details: ATCC700699, 24 h
Method in brief: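 Broth microdilution; MIC read as the lowest compound concentration that prevents visible bacterial growth after incubation at 37 °C for 18–24 h, and expressed in μg/mL.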

Escherichia coli = experiment: Antibacterial activity against Escherichia coli ATCC25922 after 24 hrs by microdilution method; type: functional; details: ATCC25922, 24 h; method in brief: as §1

Compound | MIC (Staphylococcus aureus [1]) [µg/mL] | CC50 at 72 h [2] [µM] | MIC (Staphylococcus aureus [3]) [µg/mL] | MIC (Escherichia coli) [µg/mL]
COc1c(N2CCNCC2)c(F)cc2c(=O)c3c(=O)[nH]sc3n(C3CC3)c12 | 0.06 (≈ 0.154 µM) | 27 | 4 (≈ 10.2 µM) | 0.03 (≈ 0.0768 µM)
COc1c(N2CC[C@@H](N)C2)c(F)cc2c(=O)c3c(=O)[nH]sc3n(C3CC3)c12 | 0.03 (≈ 0.0768 µM) | 25 | 2 (≈ 5.12 µM) | 0.008 (≈ 0.0205 µM)
COc1c(N2CC[C@H](N)C2)c(F)cc2c(=O)c3c(=O)[nH]sc3n(C3CC3)c12 | 0.008 (≈ 0.0205 µM) | 19 | 0.5 (≈ 1.28 µM) | 0.008 (≈ 0.0205 µM)
CN[C@@H]1CCN(c2c(F)cc3c(=O)c4c(=O)[nH]sc4n(C4CC4)c3c2OC)C1 | 0.006 (≈ 0.0148 µM) | 42 | 4 (≈ 9.89 µM) | 0.06 (≈ 0.148 µM)
CN[C@H]1CCN(c2c(F)cc3c(=O)c4c(=O)[nH]sc4n(C4CC4)c3c2OC)C1 | 0.03 (≈ 0.0742 µM) | 41 | 2 (≈ 4.94 µM) | 0.06 (≈ 0.148 µM)
COc1c(N2CC[C@H](CN)C2)c(F)cc2c(=O)c3c(=O)[nH]sc3n(C3CC3)c12 | 0.008 (≈ 0.0198 µM) | 11 | 0.25 (≈ 0.618 µM) | 0.03 (≈ 0.0742 µM)
COc1c(N2CC[C@@H](CN)C2)c(F)cc2c(=O)c3c(=O)[nH]sc3n(C3CC3)c12 | 0.008 (≈ 0.0198 µM) | 11 | 0.25 (≈ 0.618 µM) | 0.004 (≈ 0.00989 µM)
CNC[C@@H]1CCN(c2c(F)cc3c(=O)c4c(=O)[nH]sc4n(C4CC4)c3c2OC)C1 | 0.008 (≈ 0.0191 µM) | 28 | 0.5 (≈ 1.19 µM) | 0.06 (≈ 0.143 µM)
COc1c(N2CC[C@@H](CNCCF)C2)c(F)cc2c(=O)c3c(=O)[nH]sc3n(C3CC3)c12 | 0.008 (≈ 0.0178 µM) | 18 | 0.13 (≈ 0.289 µM) | 0.03 (≈ 0.0666 µM)
COc1c(N2CC[C@@H](CNC(C)C)C2)c(F)cc2c(=O)c3c(=O)[nH]sc3n(C3CC3)c12 | 0.02 (≈ 0.0448 µM) | 33 | 0.5 (≈ 1.12 µM) | 0.06 (≈ 0.134 µM)
COc1c(N2CC[C@@H](CNC3CC3)C2)c(F)cc2c(=O)c3c(=O)[nH]sc3n(C3CC3)c12 | 0.004 (≈ 0.009 µM) | 23 | 0.06 (≈ 0.135 µM) | 0.03 (≈ 0.0675 µM)
COc1c(N2CC[C@@H](CN(C)C)C2)c(F)cc2c(=O)c3c(=O)[nH]sc3n(C3CC3)c12 | 0.06 (≈ 0.139 µM) | > 100 | 4 (≈ 9.25 µM) | 0.13 (≈ 0.301 µM)
COc1c(N2CC[C@@H]([C@@H](C)N)C2)c(F)cc2c(=O)c3c(=O)[nH]sc3n(C3CC3)c12 | 0.02 (≈ 0.0478 µM) | 33 | 0.25 (≈ 0.597 µM) | 0.03 (≈ 0.0717 µM)
COc1c(N2CC[C@H]([C@@H](C)N)C2)c(F)cc2c(=O)c3c(=O)[nH]sc3n(C3CC3)c12 | 0.02 (≈ 0.0478 µM) | 51 | 1 (≈ 2.39 µM) | 0.06 (≈ 0.143 µM)
COc1c(N2CC[C@H]([C@H](C)N)C2)c(F)cc2c(=O)c3c(=O)[nH]sc3n(C3CC3)c12 | 0.03 (≈ 0.0717 µM) | 15 | 1 (≈ 2.39 µM) | 0.06 (≈ 0.143 µM)
CN[C@H](C)[C@@H]1CCN(c2c(F)cc3c(=O)c4c(=O)[nH]sc4n(C4CC4)c3c2OC)C1 | 0.02 (≈ 0.0462 µM) | 29 | 0.5 (≈ 1.16 µM) | 0.06 (≈ 0.139 µM)
CCN[C@@H](C)[C@@H]1CCN(c2c(F)cc3c(=O)c4c(=O)[nH]sc4n(C4CC4)c3c2OC)C1 | 0.004 (≈ 0.00896 µM) | 27 | 0.13 (≈ 0.291 µM) | 0.06 (≈ 0.134 µM)
COc1c(N2CC[C@@H]([C@@H](C)NCCF)C2)c(F)cc2c(=O)c3c(=O)[nH]sc3n(C3CC3)c12 | 0.004 (≈ 0.00861 µM) | 74 | 0.25 (≈ 0.538 µM) | 0.06 (≈ 0.129 µM)
COc1c(N2CC[C@@H]([C@H](C)N(C)C)C2)c(F)cc2c(=O)c3c(=O)[nH]sc3n(C3CC3)c12 | 0.008 (≈ 0.0179 µM) | 39 | 0.5 (≈ 1.12 µM) | 0.06 (≈ 0.134 µM)
COc1c(N2CC[C@H](C(C)(C)N)C2)c(F)cc2c(=O)c3c(=O)[nH]sc3n(C3CC3)c12 | 0.03 (≈ 0.0694 µM) | 61 | 2 (≈ 4.62 µM) | 0.13 (≈ 0.301 µM)
CNC(C)(C)[C@@H]1CCN(c2c(F)cc3c(=O)c4c(=O)[nH]sc4n(C4CC4)c3c2OC)C1 | 0.008 (≈ 0.0179 µM) | 28 | 0.13 (≈ 0.291 µM) | 0.13 (≈ 0.291 µM)
CCNC(C)(C)[C@@H]1CCN(c2c(F)cc3c(=O)c4c(=O)[nH]sc4n(C4CC4)c3c2OC)C1 | 0.02 (≈ 0.0434 µM) | 50 | 0.5 (≈ 1.09 µM) | 0.13 (≈ 0.282 µM)
COc1c(N2CC[C@@H](C(C)(C)NCCF)C2)c(F)cc2c(=O)c3c(=O)[nH]sc3n(C3CC3)c12 | 0.004 (≈ 0.00836 µM) | 19 | 0.06 (≈ 0.125 µM) | 0.06 (≈ 0.125 µM)

Compound | MIC (Staphylococcus aureus [1]) [µg/mL] | CC50 at 72 h [2] [µM] | MIC (Staphylococcus aureus [3]) [µg/mL] | MIC (Escherichia coli) [µg/mL]
COc1c(N2CC[C@@H](C(C)(C)NCC(C)C)C2)c(F)cc2c(=O)c3c(=O)[nH]sc3n(C3CC3)c12 | 0.06 (≈ 0.123 µM) | 88 | 2 (≈ 4.09 µM) | 1 (≈ 2.05 µM)
COc1c(N2CC[C@@H](C(C)(C)N(C)C)C2)c(F)cc2c(=O)c3c(=O)[nH]sc3n(C3CC3)c12 | 0.06 (≈ 0.13 µM) | 90 | 1 (≈ 2.17 µM) | 0.13 (≈ 0.282 µM)
COc1c(N2CC[C@@H](C3(N)CC3)C2)c(F)cc2c(=O)c3c(=O)[nH]sc3n(C3CC3)c12 | 0.001 (≈ 0.00232 µM) | 4 | 0.06 (≈ 0.139 µM) | 0.008 (≈ 0.0186 µM)
CC[C@@H](NC)[C@@H]1CCN(c2c(F)cc3c(=O)c4c(=O)[nH]sc4n(C4CC4)c3c2OC)C1 | 0.03 (≈ 0.0672 µM) | 58 | 2 (≈ 4.48 µM) | 0.13 (≈ 0.291 µM)
O=c1[nH]sc2c1c(=O)c1cc(F)c(N3CCNCC3)cc1n2C1CC1 | 0.06 (≈ 0.166 µM) | 7 | 4 (≈ 11.1 µM) | 0.004 (≈ 0.0111 µM)
COc1c(N2CC[C@@H](C(C)N)C2)c(F)cc2c(=O)c3c(=O)[nH]sc3n(C3CC3)c12 (mixture of isomers) | 0.004 | 9 | 0.06 | 0.02
COc1c(N2CC[C@H](C(C)N)C2)c(F)cc2c(=O)c3c(=O)[nH]sc3n(C3CC3)c12 (mixture of isomers) | 0.03 |  | 1 | 0.06
CNC(C)[C@@H]1CCN(c2c(F)cc3c(=O)c4c(=O)[nH]sc4n(C4CC4)c3c2OC)C1 (mixture of isomers) | 0.008 | 42 | 0.25 | 0.03
CNC(C)[C@H]1CCN(c2c(F)cc3c(=O)c4c(=O)[nH]sc4n(C4CC4)c3c2OC)C1 (mixture of isomers) | 0.06 | > 100 | 2 | 0.13
CCNC(C)[C@@H]1CCN(c2c(F)cc3c(=O)c4c(=O)[nH]sc4n(C4CC4)c3c2OC)C1 (mixture of isomers) | 0.008 | 40 | 0.25 | 0.06
COc1c(N2CC[C@@H](C(C)NCC(F)(F)F)C2)c(F)cc2c(=O)c3c(=O)[nH]sc3n(C3CC3)c12 (mixture of isomers) | 0.13 | 41 | 4 | 
COc1c(N2CC[C@@H](C(C)NC(C)C)C2)c(F)cc2c(=O)c3c(=O)[nH]sc3n(C3CC3)c12 (mixture of isomers) | 0.02 | 51 | 0.5 | 0.5
COc1c(N2CC[C@@H](C(C)NC3CC3)C2)c(F)cc2c(=O)c3c(=O)[nH]sc3n(C3CC3)c12 (mixture of isomers) | 0.004 | 25 | 0.06 | 0.06
COc1c(N2CC[C@H](C(C)NC3CC3)C2)c(F)cc2c(=O)c3c(=O)[nH]sc3n(C3CC3)c12 (mixture of isomers) | 0.02 | 43 | 0.13 | 0.13
COc1c(N2CC[C@@H](C(C)NCC3CC3)C2)c(F)cc2c(=O)c3c(=O)[nH]sc3n(C3CC3)c12 (mixture of isomers) | 0.03 | 43 | 0.5 | 0.25
COc1c(N2CC[C@@H](C(C)NC3CCCC3)C2)c(F)cc2c(=O)c3c(=O)[nH]sc3n(C3CC3)c12 (mixture of isomers) | 0.06 | 42 | 4 | 
COc1c(N2CC[C@@H](C(C)N(C)C)C2)c(F)cc2c(=O)c3c(=O)[nH]sc3n(C3CC3)c12 (mixture of isomers) | 0.03 | 40 | 1 | 0.06
CC[C@H](NC)[C@@H]1CCN(c2c(F)cc3c(=O)c4c(=O)[nH]sc4n(C4CC4)c3c2OC)C1 (mixture of isomers) | 0.008 | 29 | 0.5 | 0.06
COc1c(N2CC[C@@H](C(N)c3nccs3)C2)c(F)cc2c(=O)c3c(=O)[nH]sc3n(C3CC3)c12 (mixture of isomers) | 0.004 | 5 | 0.06 | 0.13
COc1c(N2CC[C@@H](C(N)c3ncco3)C2)c(F)cc2c(=O)c3c(=O)[nH]sc3n(C3CC3)c12 (mixture of isomers) | 0.004 | 5 | 0.25 | 0.06
COc1c(N2CC[C@@H](C(N)c3ccccn3)C2)c(F)cc2c(=O)c3c(=O)[nH]sc3n(C3CC3)c12 (mixture of isomers) | 0.008 | 1 | 0.13 | 0.06
COc1c(N2CCC(CNCC(C)C)C2)c(F)cc2c(=O)c3c(=O)[nH]sc3n(C3CC3)c12 (racemic) | 0.06 (≈ 0.13 µM) | 46 | 4 (≈ 8.68 µM) | 0.13 (≈ 0.282 µM)
COc1c(N2CCC(C(C)(C)NC3CC3)C2)c(F)cc2c(=O)c3c(=O)[nH]sc3n(C3CC3)c12 (racemic) | 0.02 (≈ 0.0423 µM) | 54 | 0.25 (≈ 0.529 µM) | 0.25 (≈ 0.529 µM)
